CASP6 VEID inh: human caspase-6 inhibitors, primary screen, biochemical, VEID-R110 fluorescence, single point, set 2; P55212; purified caspase-6, Z-VEID-R110 cleavage fluorescence; inhibition, % at 12.5 µM; hit rate 0.53% among 350,000; AID 686996, 2013;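 active = mean inhibition across replicates at least about 35%, with every replicate also reaching that limit, limit read from the data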;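 note: 0% = median of neutral control wells and 100% = no fluorescence left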
NSD2 HMT inh: NSD2 histone methyltransferase inhibitors, primary screen, biochemical, AlphaScreen, single concentration, set 2; Histone-lysine N-methyltransferase NSD2 (Homo sapiens), O96028; NSD2 peptide methylation, 120 min; inhibition, % at 12.5 µM; hit rate 0.54% among 310,000; in the data active = inhibition above about 50%
TDP2 absorb: human TDP2 enzyme inhibitors, primary screen, biochemical, epi absorbance, recombinant enzyme; Tyrosyl-DNA phosphodiesterase 2 (Homo sapiens), O95551; T5PNP hydrolysis, p-nitrophenol absorbance 415 nm; inhibition, % at 12.8 µM; hit rate 0.34% among 370,000; AID 720702, 2013;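 active = inhibition above the mean of all tested compounds plus 3 SD, set per campaign, cut at about 25% in these data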;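 note: 0% = DMSO with enzyme and 100% = buffer with substrate but no TDP2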
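Material: recombinant human TDP2; quantity: TDP2 enzyme at 120 nM final; medium: Tris-HCl pH 7.5 with MgCl2; compound: single concentration, 12.8 µM nominal, with 1% DMSO; incubation: 2 h enzyme incubation at 37 °C; signal: epi absorbance; measure: percent inhibition; benchmarks: high control without enzyme, low control DMSO plus TDP2; repeats: singlicate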
LEDGF integ inh: blockers of LEDGF/p75-dependent integrase strand transfer – biochemical, TR-FRET, high throughput, primary screen; AID 743269, 2014; inhibition, % at 3.7 µM; HIV-1 integrase (with human LEDGF/p75); hit rate 0.64% among 370,000; TR-FRET IN-LEDGF/p75 DNA integration, Eu/Cy5;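 active = inhibition above the screen-wide mean plus 3 SD, cut at about 13% in these data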;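 note: signal is the Cy5 over europium emission ratio at 671 and 618 nm; 0% = plate median of compound wells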
UCH37 inh: inhibitors of human UCH37 deubiquitinase, primary screen, biochemical, Ub-AMC cleavage, fluorescence; Ubiquitin carboxyl-terminal hydrolase isozyme L5 (Homo sapiens), Q9Y5K5; purified proteasome/UCH37; inhibition, % (concentration not given with the values); hit rate 0.33% among 330,000;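 active = mean inhibition over replicate wells above about 20%, limit read from the data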;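 note: 0% = compound-free wells with enzyme and 100% = wells lacking proteasome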
Target sequence (Q9Y5K5 whole entry, looked up): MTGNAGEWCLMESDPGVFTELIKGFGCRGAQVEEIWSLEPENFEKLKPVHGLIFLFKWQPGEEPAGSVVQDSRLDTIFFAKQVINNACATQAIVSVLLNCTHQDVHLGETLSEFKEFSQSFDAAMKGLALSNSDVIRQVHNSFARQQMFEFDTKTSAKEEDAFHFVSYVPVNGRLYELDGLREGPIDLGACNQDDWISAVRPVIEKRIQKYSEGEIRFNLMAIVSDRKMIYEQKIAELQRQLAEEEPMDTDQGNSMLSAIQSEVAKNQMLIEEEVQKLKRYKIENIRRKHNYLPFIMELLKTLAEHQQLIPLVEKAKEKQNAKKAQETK
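Schedule: 30 min plus 25 min, room temperature / Material: human UCH37 within purified proteasomes / Technique: AMC fluorescence intensity at 355/460 nm / Buffer or medium: pH 7.4 Tris-HCl (50 mM) with ovalbumin, ATP-MgCl2, DTT / Controls: wells without proteasome as full block, compound-free enzyme plus substrate as uninhibited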
AlphaScreen art: AlphaScreen signal interference with preloaded methylated product, dose response, artefact control for NSD2 inhibitor project, biochemical, cherry-picked samples. shares compounds with NSD2 HMT inh. hit rate 9.4% among 1,500. AC35, µM (series often up to 10 µM), for the others: top-dose activity change, negative = signal loss. AID 1053174, 2014. AlphaScreen artifact counterscreen, preloaded methylated H4 peptide; call rule not given here
The depositor's hits bear a star; . = no result given. The list is not random: actives were taken first. Their share in the collection is about 1.3%.

SMILES | CASP6 VEID inh | NSD2 HMT inh | TDP2 absorb | LEDGF integ inh | UCH37 inh | AlphaScreen art
Cc1csc(=NN=Cc2cccc([N+](=O)[O-])c2)n1Cc1ccco1 | . | . | . | . | 2.4 | .
Nc1c(C(=O)NCc2ccc(F)cc2)c2nc3ccccc3nc2n1CCCN1CCOCC1 | . | 81.7* | -4.4 | -2.8 | -285.5 | 20.9%
O=C(N/N=C/c1ccc([N+](=O)[O-])o1)C(=O)Nc1ccc(C(=O)O)cc1 | 6.7 | -0.1 | -23.1 | 6.9 | . | .
COc1cccc(NC(=S)NC(=O)/C=C/c2ccco2)c1 | 9.2 | 4.0 | -3.6 | -0.1 | 3.1 | .
O=C(CN1CCC(C(=O)c2ccc3c(c2)OCCO3)CC1)NCc1ccccc1 | 2.7 | 64.6* | -3.6 | 7.1 | -0.8 | 0.6%
CCOC(=O)C1CCN(c2nc(N)c3c(N)nc(SCC(=O)O)cc3c2C#N)CC1 | 65.1* | 101.3* | 12.8 | -7.1 | -107.6 | -5.5%
O=C(CSc1n[nH]c(-c2ccncc2)n1)Nc1ccc(Cl)c(Cl)c1 | 1.6 | 62.6* | -13.4 | -1.9 | 3.6 | -0.4%
CCc1nnc(NC(=O)c2ccc3ccccc3n2)s1 | -4.5 | 78.3* | 9.5 | 0.6 | 6.4 | -0.7%
NS(=O)(=O)c1ccc(CNC(=O)CCCSc2ccccc2)cc1 | 0.5 | 82.2* | 4.3 | -1.3 | 1.2 | -7.0%
CCOC(=O)C1CCN(C(=O)c2ccc(C)c(S(=O)(=O)N3CCCC3)c2)CC1 | -1.2 | 0.0 | -7.4 | -0.2 | 0.7 | .
Cc1ccc(NC(=O)c2cc([N+](=O)[O-])ccc2NCc2cccnc2)cc1Cl | . | 127.3* | 10.8 | -3.7 | 4.9 | -6.6%
COc1cccc(CN2CCC(Oc3ccc(C(=O)N4CCCCC4)cc3)CC2)c1O | 3.5 | 57.6* | 12.8 | -1.4 | 0.4 | -3.7%
CCN(CC)CCCN(Cc1cc2cc(OC)c(OC)cc2[nH]c1=O)C(=O)Nc1ccccc1 | . | 50.9* | -10.8 | -2.0 | -41.6 | 0.0%
CC(CC(=O)Nc1cccnc1)=NNC(=O)C(C)Oc1ccc(Cl)cc1Cl (configuration not stated) | . | . | . | . | 2.3 | .
Nc1c2c(=O)oc(-c3ccccc3)cc2nn1-c1ccccc1 | . | 126.3* | 0.4 | 0.5 | -26.1 | -8.9%
CN(C)C=NC(=S)Nc1ccccc1F | . | . | . | . | -2.4 | .
CC(C)NC1CCC(Nc2ccnc3cc(Cl)ccc23)CC1 (configuration not stated) | -13.6 | 81.2* | 3.7 | 3.5 | 5.9 | -2.7%
O=C(/C=C/c1ccco1)NC(=S)Nc1ccccc1N1CCCC1 | . | 4.2 | 16.4 | 1.3 | 5.3 | .
CNc1ncnc(Sc2nc(N)nc3nc[nH]c23)c1[N+](=O)[O-] | . | 2.1 | -2.4 | 6.0 | . | .
O=C(O)CN1C(=O)/C(=C\c2cccc(OCc3ccc(F)cc3)c2)SC1=S | . | 54.4* | 11.5 | 2.0 | 14.6 | -12.2%
CC(C)c1ccc(C(=O)NN=Cc2cccc(Cl)c2Cl)cc1 | . | . | . | . | 1.4 | .
COc1cc(C=NNC(=O)C(N)=O)cc(OC)c1O | . | . | . | . | 11.5 | .
COC(=O)C(C)(C)NC(=O)c1cccs1 | -0.6 | 124.3* | 5.2 | -2.3 | 2.7 | 0.8%
CCN1C(=O)/C(=C\c2cccc(OC(=O)c3ccco3)c2)SC1=S | -0.2 | 0.5 | -6.8 | -2.7 | 1.3 | .
O=C(NN=Cc1ccccn1)C1COc2cc3ccccc3cc2O1 (configuration not stated) | . | . | . | . | 2.8 | .
CC1=NNC(=O)C1CC(=O)NN=C/C(Br)=C/c1ccccc1 (configuration not stated) | . | . | . | . | 5.6 | .
CCOC(=O)C1CCN(c2nc(C)cc(C)c2C#N)CC1 | . | -2.2 | 6.4 | 5.4 | -1.8 | .
COC(=O)C1=C(C(C)=O)C(c2ccc(C)cc2)n2nnnc2N1 (configuration not stated) | . | -3.6 | -2.4 | 0.0 | 8.4 | .
CC(CC(=O)Nc1ccc2c(c1)OCCO2)=NNC(=O)c1ccccc1F | . | . | . | . | 3.7 | .
Cc1c(C(=O)N2CCN(c3ccc(F)cc3)CC2)sc2ncnc(N3CCN(c4ccccn4)CC3)c12 | 0.6 | 58.9* | 3.3 | -3.9 | 0.8 | -6.1%

Screens deposited in PubChem BioAssay by several laboratories.
